Screens (PubChem BioAssay)
This is one part of a sample in which hits are shown more often than they occur.
A1 apoptosis 2: A1 inhibitors via caspase activation, primary screen, cell-based, luminescence, HTS, two replicates. MEF A1-2A-BIM cells, caspase-Glo luminescence, 3 h; percent of clofoctol response, DMSO zero. caspase activation, % (test concentration not listed). 24,000 tested, under 10 active. AID 2465, 2010; in the data active = caspase activation above about 5.9%
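Evaluation: Caspase-3/7 activity from luminescence increase | Assay system: A1-2A-BIM mouse embryonic fibroblasts | Quantity: 2500 MEF cells/well | Medium: RPMI-1640 plus 10% FBS | Detection: Caspase-Glo 3/7 luminescence, 1 h at room temperature | Dosing: 50 nL compound per well, pinned | Timing: Cells settled overnight, compound exposure 3 h at 37 °C, 5% CO2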
T cruzi intra: inhibitors of intracellular Trypanosoma cruzi, primary screen, cell-based, plate reader, single point, set 2; intracellular Trypanosoma cruzi in host cells; activity score (inhibition), % at 5.01 µM; 22,000 tested, 4.9% active; in the data active = activity score above about 55%;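 also: parasites and compound incubated about four days before reading; 0% = median of neutral control wells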
INS-1E ATP HTS: protection of INS-1E cells from cytokine death, primary screen, ATP luminescence, single point; INS-1E cytokine-induced death, 48 h; normalised: neutral wells 0, positive control 100; protection from cytokine-induced ATP loss, % at 10 µM; 20,000 tested, 0.1% active;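 active = mean replicate protection from cytokine-induced ATP loss at least 50% and at least 75% of replicates each reaching 50%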
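Assay system: INS-1E rat cells / Quantity: 8000 cells per well / Medium: RPMI without phenol red, 5% FBS / Probe or stimulus: three-cytokine cocktail (IFN-γ, TNF-α, IL-1β) / Dosing: one compound concentration, pin transfer / Timing: 48 h co-treatment, 10 min post-lysis read / Technique: CellTiter-Glo luminescence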
An asterisk follows results filed as active; ? = inconclusive; / = not tested or not shown.

SMILES | A1 apoptosis 2 | T cruzi intra | INS-1E ATP HTS
COc1cc(/C=N/NC(=O)CCCCCCC(=O)Nc2ccccc2O)c([N+](=O)[O-])cc1OC | -0.9 | -3.8 | 5.9
O=C(CCCCCC(=O)N/N=C/c1ccc(-n2ccnc2)cc1)NO | / | -4.2 | 22.4
C[C@H](CO)N1C[C@H](C)[C@@H](CN(C)S(=O)(=O)c2cn(C)cn2)Oc2c(cccc2N(C)C)C1=O | -0.6 | 58.9* | 5.5
COCCOC(=O)N1C(=O)[C@@]2(c3ccccc31)[C@H](C(=O)N1CCc3cc(OC)c(OC)cc3C1)[C@H]1C(=O)O[C@H](c3ccccc3)[C@H](c3ccccc3)N1[C@@H]2c1ccccc1OCCO | -0.4 | / | /
C[C@H](CO)N1C[C@H](C)[C@@H](CN(C)Cc2ccccc2)Oc2ccc(N(C)C)cc2CC1=O | -0.5 | / | /
O=C(O)CCCCCCC(=O)NN=C1CCCC1 | 0.5 | -14.4 | -0.3
COc1ccc(Br)c(/C=N/NC(=O)c2ccc(C(=O)NO)cc2)c1 | 0.1 | 3.4 | 27.9
C[C@H](CO)N1C[C@H](C)[C@H](CN(C)S(=O)(=O)c2ccc(F)cc2)Oc2ccc(NC(=O)Nc3ccc(C(F)(F)F)cc3)cc2C1=O | -1.6 | 14.4 | /
O=S(=O)(NC1CCN(Cc2ccc(OCCO)cc2)CC1)c1ccc(-c2ccccc2)cc1 | -0.5 | / | /
COc1cccc(OC)c1/C=N/NC(=O)CCCCCCC(=O)Nc1ccccc1O | 0.2 | 9.5 | 2.1
C[C@H]1CN([C@@H](C)CO)C(=O)Cc2cc(NC(=O)c3ccncc3)ccc2O[C@H]1CN(C)Cc1ccc(-c2ccccc2)cc1 | / | 77.5* | -9.4
C[C@H](CO)N1C[C@H](C)[C@H](CN(C)Cc2ccc3c(c2)OCO3)Oc2c(NC(=O)Nc3ccc(C(F)(F)F)cc3)cccc2C1=O | 0.0 | 62.2* | -50.8
C[C@@H]1CN([C@@H](C)CO)C(=O)c2cccc(NC(=O)c3ccncc3)c2O[C@H]1CN(C)Cc1ccc(Oc2ccccc2)cc1 | 0.3 | 80.4* | -6.6
C[C@@H]1CN([C@H](C)CO)C(=O)c2cc(NS(=O)(=O)c3ccc(Cl)cc3)ccc2O[C@@H](C)CCCCO[C@@H]1CN(C)C | 0.3 | / | /
O=C(NO)c1cccc(C(=O)N/N=C/c2cc(O)ccc2[N+](=O)[O-])c1 | / | -11.8 | 7.0
C[C@H]1CN([C@@H](C)CO)C(=O)c2cccc(NC(=O)CCCCCC(=O)Nc3ccccc3N)c2O[C@H]1CN(C)Cc1ccc(-c2ccccc2)cc1 | 1.2 | 67.9* | -5.4
COc1cc(Br)cc(/C=N/NC(=O)c2ccccc2O)c1O | -12.5 | 79.4* | -124.7
C[C@@H]1CN([C@H](C)CO)C(=O)c2cccc(NS(=O)(=O)c3ccc(Cl)cc3)c2O[C@H]1CN(C)Cc1ccc(Oc2ccccc2)cc1 | -0.9 | 58.2* | -0.1
O=C(O)CCCCCC(=O)N/N=C/c1ccc(Br)o1 | 0.3 | -14.0 | 9.6
C[C@H]1CN([C@@H](C)CO)C(=O)Cc2cc(NS(=O)(=O)c3cccs3)ccc2O[C@@H]1CN(C)S(=O)(=O)c1ccc(F)cc1 | / | -6.7 | -2.1
NC(=O)COc1ccccc1/C=N/NC(=O)c1ccccn1 | -1.8 | -9.0 | -3.6
Cc1ccc(S(=O)(=O)Nc2ccc3c(c2)CC(=O)N([C@@H](C)CO)C[C@H](C)[C@@H](CN(C)Cc2ccc(C(F)(F)F)cc2)O3)cc1 | / | 62.4* | 0.0
Cc1noc(C)c1S(=O)(=O)Nc1ccc2c(c1)CC(=O)N([C@H](C)CO)C[C@@H](C)[C@H](CN(C)Cc1ccc(Oc3ccccc3)cc1)O2 | / | 69.4* | -7.2
O=C(CCCCCC(=O)Nc1ccccc1O)N/N=C/c1ccc(OCCO)cc1 | / | -15.8 | 2.2
C[C@H](CO)N1C[C@H](C)[C@H](CN(C)S(=O)(=O)c2cccc(F)c2)Oc2ncc(C#Cc3ccc(F)cc3)cc2C1=O | / | 63.6* | -15.3
SMILES | A1 apoptosis 2 | T cruzi intra | INS-1E ATP HTS
C[C@@H]1CN([C@H](C)CO)C(=O)c2cccc(NC(=O)Nc3ccc4c(c3)OCO4)c2O[C@H]1CN(C)Cc1ccc(Oc2ccccc2)cc1 | -2.2 | 31.3 | -10.0
COCCOC(=O)N1C(=O)[C@@]2(c3cc(C#CC4=CCCCC4)ccc31)[C@H](c1ccccc1OCCO)N1[C@H](c3ccccc3)[C@H](c3ccccc3)OC(=O)[C@H]1[C@@H]2C(N)=O | -0.8 | / | /
C[C@@H]1CN([C@H](C)CO)C(=O)c2cc(NC(=O)C3CCCCC3)ccc2O[C@@H](C)CCCCO[C@H]1CN(C)Cc1ccc(Cl)c(Cl)c1 | -1.3 | / | /
Cc1noc(C)c1S(=O)(=O)Nc1ccc2c(c1)C(=O)N([C@H](C)CO)C[C@@H](C)[C@@H](CN(C)Cc1ccc(Cl)c(Cl)c1)O2 | / | 4.6 | -7.8
C[C@@H]1CN([C@@H](C)CO)C(=O)Cc2cc(NC(=O)Cc3cn(C)c4ccccc34)ccc2O[C@@H]1CN(C)Cc1ccccc1 | -0.5 | 20.9 | -16.3
O=C(CCCCC(=O)NN=C1CCCCCC1)NO | 0.3 | 2.7 | 2.4
C[C@H](CO)N1C[C@H](C)[C@@H](CN(C)Cc2ccc(-c3ccccc3)cc2)Oc2c(NC(=O)Nc3cccc4ccccc34)cccc2C1=O | / | 28.0 | -19.0
COc1ccc(NCc2ccc(C(=O)Nc3ccccc3N)cc2)cc1OC | 0.0 | / | /
C[C@H](CO)N1C[C@H](C)[C@H](CN(C)Cc2ccc(Oc3ccccc3)cc2)Oc2ccc(NC(=O)Nc3ccc(F)cc3)cc2CC1=O | / | 61.8* | -52.3
C[C@@H]1CN([C@H](C)CO)C(=O)Cc2cc(NC(=O)Nc3ccc(F)cc3)ccc2O[C@H]1CN(C)Cc1ccc(Oc2ccccc2)cc1 | / | ? | -68.0
C[C@H](CO)N1C[C@H](C)[C@@H](CN(C)Cc2ccc3c(c2)OCO3)Oc2c(NC(=O)Nc3ccc(F)cc3)cccc2C1=O | -0.3 | 59.7* | -8.0
C[C@H](CO)N1C[C@H](C)[C@@H](CN(C)Cc2ccc(C(=O)Nc3ccccc3N)cc2)Oc2ccc(NC(=O)Cc3ccccc3)cc2CC1=O | 0.9 | / | /
C[C@H](CO)N1C[C@H](C)[C@H](CN(C)Cc2ccc(-c3ccccc3)cc2)Oc2c(NC(=O)c3ccc(-c4nccs4)cc3)cccc2C1=O | -0.8 | 51.9 | -46.2
C[C@H](CO)N1C[C@H](C)[C@H](CN(C)Cc2ccc(C(F)(F)F)cc2)Oc2ccc(NC(=O)Nc3cccc4ccccc34)cc2CC1=O | / | 79.3* | -38.5
C[C@H]1CN([C@@H](C)CO)C(=O)c2cc(NC(=O)CCCN(C)C)ccc2O[C@H]1CN(C)C(=O)Nc1ccccc1 | 1.4 | / | /
C[C@H](CO)N1C[C@H](C)[C@H](CN(C)Cc2ccc(Cl)c(Cl)c2)Oc2c(NC(=O)C3CCCCC3)cccc2C1=O | / | 14.2 | -40.7
C[C@@H]1CCCCO[C@@H](CN(C)Cc2ccncc2)[C@@H](C)CN([C@H](C)CO)C(=O)c2cc(NC(=O)Nc3ccc(C(F)(F)F)cc3)ccc2O1 | / | 57.4* | -3.1
COc1cc(Br)c(/C=N/NC(=O)c2ccccc2O)cc1OC | 0.2 | -13.4 | -41.4
